Results taken from ChEMBL document CHEMBL1145606, “Discovery of amino-acetonitrile derivatives, a new class of synthetic anthelmintic compounds” (2008).

Assays:
Type in all cases: functional
[1] = tested on: Haemonchus contortus; assay: Anthelmintic activity against Haemonchus contortus infected in gerbils assessed as reduction in worm count at 1 mg/kg, sc; design: scale not given: the % may be the effect or the level left; details: route subcutaneous
How it was run: (§1)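 Gerbils (Meriones unguiculatus) were artificially infected with H. contortus larvae 6 days, or T. colubriformis larvae 5 days, before treatment. They were then dosed orally or subcutaneously, and controls received a placebo formulation. Three days post-treatment the animals were sacrificed and dissected for worm recovery.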

[2] = tested on: Haemonchus contortus; assay: Anthelmintic activity against Haemonchus contortus infected in gerbils assessed as reduction in worm count at 1 mg/kg, po; design: scale not given: the % may be the effect or the level left; how it was run: as §1
[3] = tested on: Trichostrongylus colubriformis; assay: Anthelmintic activity against levamisole-resistant Trichostrongylus colubriformis isolate by larva development assay
How it was run: (§2)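 Larval development assay: test compounds were embedded in an agar-based nutritive medium that supports development from eggs to third-stage larvae (L3). Plates were incubated for 6 days at 28 °C and 80% relative humidity, and egg hatching and larval development were recorded. Values are means of three experiments.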

[4] = tested on: Haemonchus contortus; assay: Anthelmintic activity against benzimidazole-resistant Haemonchus contortus isolate by larva development assay; how it was run: as §2
[5] = tested on: Trichostrongylus colubriformis; assay: Anthelmintic activity against Trichostrongylus colubriformis infected in gerbils assessed as reduction in worm count at 1 mg/kg, po; design: scale not given: the % may be the effect or the level left; how it was run: as §1
[6] = tested on: Trichostrongylus colubriformis; assay: Anthelmintic activity against Trichostrongylus colubriformis infected in gerbils assessed as reduction in worm count at 1 mg/kg, sc; design: scale not given: the % may be the effect or the level left; details: route subcutaneous; how it was run: as §1
[7] = tested on: Trichostrongylus colubriformis; assay: Anthelmintic activity against Trichostrongylus colubriformis infected in gerbils assessed as reduction in worm count at 10 mg/kg, po; design: scale not given: the % may be the effect or the level left; how it was run: as §1
[8] = tested on: Haemonchus contortus; assay: Anthelmintic activity against Haemonchus contortus infected in gerbils assessed as reduction in worm count at 10 mg/kg, po; design: scale not given: the % may be the effect or the level left; how it was run: as §1
[9] = tested on: Trichostrongylus colubriformis; assay: Anthelmintic activity against Trichostrongylus colubriformis infected in gerbils assessed as reduction in worm count at 3.2 mg/kg, po; design: scale not given: the % may be the effect or the level left; how it was run: as §1
[10] = tested on: Haemonchus contortus; assay: Anthelmintic activity against Haemonchus contortus infected in gerbils assessed as reduction in worm count at 3.2 mg/kg, po; design: scale not given: the % may be the effect or the level left; how it was run: as §1

Compound | EC100 [3] | EC100 [4] | other results
CC(C#N)(COc1cc(F)c(F)cc1C(F)(F)F)NC(=O)c1ccc(SC(F)(F)F)cc1 (stereo unspecified) | 0.032 ppm | 0.032 ppm | Activity [1]: 73%; Activity [2]: 84%; Activity [5]: 98%; Activity [6]: 90%
CC(C#N)(COc1cccc(Cl)c1Cl)NC(=O)c1ccc(C(F)(F)F)cc1 (stereo unspecified) | 0.1 ppm | 0.1 ppm | Activity [7]: 67%; Activity [8]: 84%
CC(C#N)(COc1ccc(Cl)cc1Cl)NC(=O)c1ccc(OC(F)(F)F)cc1 (stereo unspecified) | 0.1 ppm | 0.1 ppm | Activity [7]: 100%; Activity [8]: 94%
c1ccc([C@H]2CN3CCSC3=N2)cc1 [LEVAMISOLE] | 10 ppm | 0.32 ppm | 
CC(C#N)(COc1c(Cl)cccc1Cl)NC(=O)c1ccc(C(F)(F)F)cc1 (stereo unspecified) | >10 ppm | >10 ppm | 
CC(C#N)(COc1cc(F)ccc1Cl)NC(=O)c1ccc(OC(F)(F)F)cc1 (stereo unspecified) | 0.032 ppm | 0.01 ppm | Activity [9]: 79%; Activity [10]: 92%
CC(C#N)(COc1cc(F)c(F)cc1C(F)(F)F)NC(=O)c1ccc(C(F)(F)F)cc1 (stereo unspecified) | 0.032 ppm | 0.032 ppm | Activity [1]: 94%; Activity [2]: 89%; Activity [5]: 91%; Activity [6]: 90%
CC(C#N)(COc1ccccc1Cl)NC(=O)c1cccc(OC(F)(F)F)c1 (stereo unspecified) | 10 ppm | >10 ppm | 
CC(C#N)(COc1ccccc1)NC(=O)c1ccc(C(F)(F)F)cc1 (stereo unspecified) | >10 ppm | >10 ppm | 
CC(C#N)(COc1cc(F)c(F)cc1C(F)(F)F)NC(=O)c1ccc(OC(F)(F)F)cc1 (single isomer, unassigned; (+)) | 3.2 ppm | 1 ppm | 
CC(C#N)(COc1ccccc1C(F)(F)F)NC(=O)c1ccc(SC(F)(F)F)cc1 (stereo unspecified) | 0.032 ppm | 0.032 ppm | Activity [7]: 99%; Activity [8]: 77%
CC(C#N)(COc1ccccc1F)NC(=O)c1ccc(C(F)(F)F)cc1 (stereo unspecified) | 1 ppm | 1 ppm | 
C[C@@](C#N)(COc1cc(C#N)ccc1C(F)(F)F)NC(=O)c1ccc(SC(F)(F)F)cc1 | >10 ppm | 10 ppm | 
CC(C#N)(COc1cc(F)ccc1Br)NC(=O)c1ccc(OC(F)(F)F)cc1 (stereo unspecified) | 0.1 ppm | 0.01 ppm | Activity [9]: 99%; Activity [10]: 90%
CC(C#N)(COc1cc(F)c(F)cc1Br)NC(=O)c1ccc(OC(F)(F)F)cc1 (stereo unspecified) | 0.032 ppm | 0.01 ppm | Activity [9]: 97%; Activity [10]: 100%
CC(C#N)(COc1ccc(C#N)cc1C(F)(F)F)NC(=O)c1ccc(OC(F)(F)F)cc1 (stereo unspecified) | 0.1 ppm | 0.032 ppm | Activity [1]: 91%; Activity [2]: 95%; Activity [5]: 98%; Activity [6]: 97%
CC(C#N)(COc1ccccc1Br)NC(=O)c1ccc(OC(F)(F)F)cc1 (stereo unspecified) | 0.032 ppm | 0.032 ppm | Activity [7]: 99%; Activity [8]: 97%
CC(C#N)(COc1cc(C#N)ccc1C(F)(F)F)NC(=O)c1ccc(OC(F)(F)F)cc1 (stereo unspecified) | 0.032 ppm | 0.01 ppm | Activity [1]: 97%; Activity [2]: 95%; Activity [5]: 85%; Activity [6]: 75%
CC(C#N)(COc1ccccc1C(F)(F)F)NC(=O)c1ccc(-c2ccccc2)cc1 (stereo unspecified) | >10 ppm | >10 ppm | 
Cc1ccc(C(=O)NC(C)(C#N)COc2ccccc2Cl)cc1 (stereo unspecified) | >10 ppm | >10 ppm | 
CC(C#N)(COc1cc(F)c(F)cc1C(F)(F)F)NC(=O)c1ccc(OC(F)(F)F)cc1 (single isomer, unassigned; (-)) | 0.01 ppm | 0.0032 ppm | 

Compound | EC100 [3] | EC100 [4] | other results
CC(C#N)(COc1cc(Cl)ccc1Cl)NC(=O)c1ccc(OC(F)(F)F)cc1 (stereo unspecified) | 0.032 ppm | 0.01 ppm | Activity [9]: 89%; Activity [10]: 68%
CC(C#N)(COc1cc(C#N)ccc1C(F)(F)F)NC(=O)c1ccc(C(F)(F)F)cc1 (stereo unspecified) | 0.1 ppm | 0.032 ppm | Activity [1]: 90%; Activity [2]: 97%; Activity [5]: 87%; Activity [6]: 72%
CC(C#N)(COc1ccccc1Cl)NC(=O)c1ccc(C(F)(F)F)cc1 (stereo unspecified) | 0.032 ppm | 0.032 ppm | Activity [7]: 19%; Activity [8]: 88%
CC(C#N)(COc1ccc(C(F)(F)F)cc1)NC(=O)c1ccc(C(F)(F)F)cc1 (stereo unspecified) | >10 ppm | >10 ppm | 
CC(C#N)(COc1ccccc1C(F)(F)F)NC(=O)c1ccccc1 (stereo unspecified) | >10 ppm | 10 ppm | 
CC(C#N)(COc1ccccc1Cl)NC(=O)c1ccccc1C(F)(F)F (stereo unspecified) | >10 ppm | >10 ppm | 
CC(C#N)(COc1cc(C#N)ccc1C(F)(F)F)NC(=O)c1ccc(SC(F)(F)F)cc1 (stereo unspecified) | 0.032 ppm | 0.01 ppm | Activity [1]: 99%; Activity [2]: 100%; Activity [5]: 100%; Activity [6]: 84%
c1ccc2[nH]c(-c3cscn3)nc2c1 [THIABENDAZOLE] | 1 ppm | 10 ppm | 
CC(C#N)(COc1ccccc1Cl)NC(=O)c1ccc(Cl)cc1 (stereo unspecified) | 0.32 ppm | 0.32 ppm | 
CC(C#N)(COc1cccc(F)c1)NC(=O)c1ccc(OC(F)(F)F)cc1 (stereo unspecified) | 1 ppm | 0.32 ppm | 
CC(C#N)(COc1ccc(C#N)cc1C(F)(F)F)NC(=O)c1ccc(C(F)(F)F)cc1 (stereo unspecified) | 0.1 ppm | 0.1 ppm | Activity [2]: 97%; Activity [5]: 91%
CC(C#N)(COc1cc(F)c(F)cc1C(F)(F)F)NC(=O)c1ccc(OC(F)(F)F)cc1 (stereo in doubt; 19) | 0.032 ppm | 0.01 ppm | Activity [1]: 99%; Activity [2]: 99%; Activity [5]: 73%; Activity [6]: 75%
CC(C#N)(COc1ccccc1C(F)(F)F)NC(=O)c1ccc(OC(F)(F)F)cc1 (stereo unspecified) | 0.01 ppm | 0.01 ppm | Activity [7]: 97%; Activity [8]: 98%
CC(C#N)(COc1ccc(C#N)cc1C(F)(F)F)NC(=O)c1ccc(SC(F)(F)F)cc1 (stereo unspecified) | 0.032 ppm | 0.032 ppm | Activity [1]: 92%; Activity [2]: 90%; Activity [5]: 98%; Activity [6]: 86%
CCc1ccccc1OCC(C)(C#N)NC(=O)c1ccc(OC(F)(F)F)cc1 (stereo unspecified) | 0.32 ppm | 0.32 ppm | 
C[C@](C#N)(COc1cc(C#N)ccc1C(F)(F)F)NC(=O)c1ccc(SC(F)(F)F)cc1 [MONEPANTEL] | 0.01 ppm | 0.0032 ppm | 
CC(C#N)(COc1ccccc1Cl)NC(=O)c1ccc(C(F)(F)F)cc1F (stereo unspecified) | 0.32 ppm | 0.32 ppm | 
CC(C#N)(COc1c(F)cc(F)cc1F)NC(=O)c1ccc(OC(F)(F)F)cc1 (stereo unspecified) | >10 ppm | >10 ppm | 
CC(C#N)(COc1ccccc1Cl)NC(=O)c1ccc(F)cc1 (stereo unspecified) | 1 ppm | 3.2 ppm | 
CC(C#N)(COc1ccccc1Cl)NC(=O)c1ccc(OC(F)(F)F)cc1 (stereo unspecified) | 0.032 ppm | 0.032 ppm | 
